The record followed here is ChEMBL document CHEMBL1152210, “Synthesis and biological evaluation of alkoxycoumarins as novel nematicidal constituents” (Bioorg Med Chem Lett, 2008).

The test system of data set [1] is Bursaphelenchus xylophilus. As to the kind of experiment: Nematicidal activity against Bursaphelenchus xylophilus measured per cotton ball after 4 days by serial dilution method. In kind it is functional. The procedure, abridged: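 Cotton ball (5 mm), loaded with test compound or solvent and vacuum-dried, set on 4-day Botrytis cinerea mycelia grown on Czapek-Dox agar at 21 °C. 100 µl B. xylophilus suspension (ca. 15,000/ml in distilled water) injected into the ball; dish held at 26 °C for 4 days. Mycelial consumption scored; MED is the lowest active dose by serial dilution, top dose 160 µg/ball. Survival confirmed by methylene blue staining.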

The test system of data set [2] is Artemia salina. As to the kind of experiment: Toxicity in Artemia salina after 24 hrs by serial dilution method. The data set is classed as organism-based. The settings on record: in vivo.
For data set [3], the system named is Oryzias latipes. As to the kind of experiment: Toxicity in Oryzias latipes after 24 hrs by serial dilution method. In kind it is organism-based. The settings on record: in vivo.

Structures are written as SMILES. Activity calls are given as the source filed them. The rule behind the calls is not given here.

For orientation: LC50 means the concentration lethal to half of the exposed cells or organisms. Low values mean greater toxicity, high ones lower toxicity.

In data set [1], `C/C1=C\C[C@@H]2C[C@@H](C[C@]3(CC[C@H](C)[C@@H](C)O3)O2)OC(=O)[C@@H]2CC[C@@H](O)[C@H]3OC/C(=C\C=C\[C@H](C)C1)[C@]32O` [MILBEMECTIN] displayed an MED of 0.6 µg. For the same compound, in data set [2], the LC50 was determined as 0.1 ppm and the LC100 was 0.6 ppm. For the same compound, in data set [3], the LC50 was 0.06 ppm and the LC100 is given as 0.25 ppm.
As for `O=c1ccc2c(OCc3ccccc3)cccc2o1`, the MED in data set [1] turned out to be 80 µg.
Same read-out and setting: then `CCCCOc1cccc2oc(=O)ccc12`, with 40 µg.
Consider `COc1ccc2oc(=O)ccc2c1`, for which the MED in data set [1] is 80 µg. Also, in data set [2], the LC50 is reported as over 80 ppm and the LC100 was over 80 ppm. In data set [3], this compound displayed an LC50 of 75 ppm and an LC100 of 100 ppm.
In the case of `COc1cc2ccccc2oc1=O`, the MED in data set [1] was 80 µg. In data set [2], this compound came in with an LC50 of over 80 ppm and an LC100 of over 80 ppm. Besides, in data set [3], the LC50 is recorded as over 100 ppm and the LC100 is listed as over 100 ppm.
Take `CCOc1cccc2oc(=O)ccc12`: the MED in data set [1] stood at 10 µg. Moreover, in data set [2], the LC50 was over 80 ppm and the LC100 is listed as over 80 ppm. Also, in data set [3], the LC50 was 75 ppm and the LC100 is 100 ppm.
Compound `COc1cc(OC)c2ccc(=O)oc2c1` [CITROPTEN] displayed an MED in data set [1] of 20 µg.
On the same count and under the same terms, under `CCCCCCCCOc1cccc2oc(=O)ccc12` stands 40 µg.
For `C=CCOc1cccc2oc(=O)ccc12`, the result in data set [1] was inactive.
As to `COc1cc(=O)oc2ccccc12`, the outcome in data set [1] was inactive. The values for the LC50 in data set [2] and in data set [3] were 60 ppm and 75 ppm, respectively. In addition, the LC100 in data set [2] is listed as over 80 ppm; in data set [3], 100 ppm.
For `O=C(O)/C=C/c1ccccc1O`, the result in data set [1] was inactive.
Regarding `CCCCCCCCCc1cccc(O)c1`, in data set [1], the MED was 2.5 µg. Besides, in data set [2], the LC50 is on record as 0.6 ppm and the LC100 was found to be 1.3 ppm. Moreover, in data set [3], the LC50 is on record as 7.5 ppm and the LC100 is recorded as 10 ppm.
Regarding `CCCOc1cccc2oc(=O)ccc12`, the MED in data set [1] is 20 µg.
Consider `O=c1ccc2ccccc2o1` [COUMARIN], for which the MED in data set [1] came out at 80 µg. In addition, in data set [2], the LC50 is given as over 80 ppm and the LC100 is recorded as over 80 ppm. In data set [3], this compound came in with an LC50 of 38 ppm and an LC100 of 50 ppm.
For `CCCCCOc1cccc2oc(=O)ccc12`, the MED in data set [1] is 40 µg.
As for `COc1ccc2ccc(=O)oc2c1` [HERNIARIN], in data set [1], the MED is 40 µg. Further, the results for the LC100 in data set [2] and in data set [3] were 80 ppm and 75 ppm, respectively.
As for `CCCCCCCCCCCc1cccc(O)c1`, in data set [1], the MED amounted to 5 µg. Besides, in data set [2], the LC50 is given as 1 ppm and the LC100 turned out to be 1.3 ppm. In data set [3], this compound showed an LC50 of 3.8 ppm and an LC100 of 5 ppm.
As to `O=c1ccc2c(O)cccc2o1`, the result in data set [1] was inactive.
In data set [1], `COc1cccc2ccc(=O)oc12` registered an MED of 80 µg. Moreover, in data set [2], the LC50 is over 80 ppm and the LC100 is given as over 80 ppm. In data set [3], the LC50 came to 100 ppm and the LC100 was over 100 ppm.
In turn, `COc1cccc2oc(=O)ccc12` came in with an MED in data set [1] of 20 µg. In data set [2], this compound returned an LC50 of 30 ppm and an LC100 of 20 ppm. In data set [3], this compound came in with a 50% lethal concentration (LC50) of 38 ppm and an LC100 of 50 ppm.
